TDP2 inh: human TDP2 enzyme inhibitors, primary screen, biochemical, epi absorbance, recombinant enzyme; T5PNP hydrolysis, p-nitrophenol absorbance 415 nm; 0.34% of 370,000 active; inhibition, % at 12.8 µM; AID 720702, 2013; Tyrosyl-DNA phosphodiesterase 2 (Homo sapiens), O95551;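 active = inhibition above the mean of all tested compounds plus 3 SD, set per campaign, cut at about 25% in these data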;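 note: 0% = DMSO with enzyme and 100% = buffer with substrate but no TDP2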
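System: recombinant human TDP2 / Amount: 120 nM TDP2 per well / Also added: 5 mM T5PNP chromogenic substrate / Doses: 12.8 µM single point, 1% DMSO / Incubation: 2 h at 37 °C / Detection: p-Nitrophenol epi absorbance / Evaluation: % inhibition relative to enzyme-containing and enzyme-free wells / Repeats: singlicate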
GSTO1 counter: inhibitors of recombinant GSTO1, primary screen, counter-screen for RBBP9 inhibitor project, biochemical, fluorescence polarization; 1.1% of 300,000 active; AID 1974, 2009; activity-based probe fluorescence polarization; Glutathione S-transferase omega-1 (Homo sapiens), P78417; inhibition, % at 5.96 µM;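 active = inhibition above the campaign mean inhibition plus 3 SD, cut at about 35% in these data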;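 note: 0% = GSTO1-1 with DMSO and 100% = wells lacking GSTO1-1 enzyme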
Target sequence (P78417 whole entry, looked up): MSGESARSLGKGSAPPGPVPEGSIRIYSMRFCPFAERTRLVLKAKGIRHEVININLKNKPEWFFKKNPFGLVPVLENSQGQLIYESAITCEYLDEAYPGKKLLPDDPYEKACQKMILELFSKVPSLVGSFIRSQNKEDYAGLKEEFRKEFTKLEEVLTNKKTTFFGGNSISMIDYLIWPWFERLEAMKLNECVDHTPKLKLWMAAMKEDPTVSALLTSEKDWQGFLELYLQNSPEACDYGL
PAD4 inh: human PAD4 inhibitors, primary screen, biochemical, fluorescence polarization, 1536-well format; recombinant PAD4, RCA probe fluorescence polarization; inhibition, % at 6.36 µM; 0.41% of 330,000 active;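 active = percent inhibition above a cutoff equal to the mean of all tested compounds plus 3 SD, cut at about 15% in these data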;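 note: 0% = PAD4 with RCA probe and DMSO and 100% = probe without PAD4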
Apaf1 inhib: inhibitors of human Apaf-1 apoptosome, primary screen, biochemical, DEVD-Rh110 fluorescence, uHTS; reconstituted apoptosome caspase-3 activity; inhibition, % at 20 µM; 0.71% of 330,000 active; active = inhibition of at least 40% at 20 µM;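 note: plate controls were DMSO wells for no effect and DEVD-CHO caspase inhibitor wells for full effect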
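detection = Rh110 fluorescence intensity | test system = biochemical Apaf-1 apoptosome reconstitution | also added = cytochrome c and DEVD-Rh110 substrate | schedule = 30 min plus 50 min, RT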
PRMT1 inh: PRMT1 methyltransferase inhibitors, primary screen, biochemical, fluorescence polarization. 1.3% of 370,000 active. recombinant PRMT1, activity-based probe fluorescence polarization. AID 652257, 2013. inhibition, % at 2.79 µM;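 active = inhibition above about 21% made by adding two undisclosed values, limit read from the data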
Target sequence (Q99873 whole entry, looked up): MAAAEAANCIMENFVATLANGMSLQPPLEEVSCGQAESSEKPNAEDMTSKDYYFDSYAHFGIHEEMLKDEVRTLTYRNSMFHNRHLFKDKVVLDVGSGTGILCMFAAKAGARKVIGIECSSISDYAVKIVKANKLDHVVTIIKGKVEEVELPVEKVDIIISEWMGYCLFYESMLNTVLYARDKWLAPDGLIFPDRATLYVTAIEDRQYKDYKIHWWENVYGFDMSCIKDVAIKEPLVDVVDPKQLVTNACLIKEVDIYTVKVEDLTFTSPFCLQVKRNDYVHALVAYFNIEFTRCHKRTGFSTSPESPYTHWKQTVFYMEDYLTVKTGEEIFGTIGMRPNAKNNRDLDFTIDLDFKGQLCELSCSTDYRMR
PRMT1 inh conf: PRMT1 methyltransferase inhibitors, confirmation, biochemical, fluorescence polarization, triplicate; shares compounds with PRMT1 inh; recombinant His-PRMT1, activity-based probe fluorescence polarization; inhibition, % at 2.79 µM; 42% of 3,300 active; AID 687036, 2013;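 active = mean inhibition across replicates above the hit cutoff derived for the earlier primary screen, cut at about 22% in these data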
* marks the source's active call; other numbers are inactive results; x = not tested or not shown. An excerpt weighted towards active compounds, which were near 2.6% of everything screened.

SMILES | TDP2 inh | GSTO1 counter | PAD4 inh | Apaf1 inhib | PRMT1 inh | PRMT1 inh conf
COc1ccc(O)c(/C=c2/sc3nc4cc(C)c(C)cc4n3c2=O)c1 | -11 | x | x | 12 | 39* | 70*
COc1ccc(-n2sc3ccccc3c2=O)cc1 | 5 | x | x | x | 82* | 82*
O=C(CN1C(=O)c2cccc3cccc1c23)NC1CCCCC1 | -8 | -2 | 1 | 1 | 1 | x
COc1ccc(-c2csc(NNC3=NCCCCC3)n2)cc1 | -4 | 17 | 2 | 25 | 38* | 32*
CCN(CC)CCSc1nc2c([nH]1)c(=S)n(C)c(=O)n2C | -10 | x | x | x | 42* | 3
CC(=O)N(\C=C/C=C/C=C1\Sc2ccccc2C1=O)c1ccccc1 | 3 | -7 | -18 | 28 | 46* | 26*
COc1cc(C=C2C(=O)C=CC2=O)ccc1O | 9 | x | x | x | 91* | 100*
COC(=O)C1=C(C)NC(=S)NC1c1ccc(-c2ccccc2C(=O)OC)o1 (centres undefined) | -4 | 15 | -2 | 6 | 31* | 17
Cc1ccc(Cl)c(OCCCCN2CCC(C)CC2)c1 | 3 | x | x | x | 0 | x
Cc1ccc(CNC(=O)c2c(-c3ccccc3)sc3ccccc23)o1 | -18 | x | 0 | 20 | 39* | 1
NS(=O)(=O)c1ccc(NC(=S)NCc2ccco2)cc1 | -7 | 8 | 3 | -8 | 27* | 10
COc1ccc(NC(=O)CSc2ccc(-c3ccco3)nn2)cc1 | -14 | 2 | 1 | -8 | 37* | 54*
COC(=O)C1=C(Nc2ccccc2NC(=O)CCCC(=O)O)CSC1 | 3 | 3 | 2 | -5 | -3 | x
Cc1ccc(Cn2c(C(C)Nc3nc(-c4ccc(Cl)c([N+](=O)[O-])c4)cs3)nc3cc(C(F)(F)F)ccc32)cc1 (centres undefined) | -2 | -5 | -3 | 15 | 8 | x
O=[N+]([O-])c1cc(-c2ncccn2)c([N+](=O)[O-])s1 | -4 | 7 | 1 | -2 | 28* | 37*
S=C(NCc1ccco1)NCc1ccco1 | 6 | x | x | x | 27* | 7
O=C(O)c1ccccc1C(=O)Nc1n[nH]c(=S)s1 | 3 | -2 | 2 | -39 | 31* | 10
CC(Sc1nnc(C2CC2)n1C1CC1)C(=O)NCc1cccs1 (centres undefined) | -3 | x | x | 0 | -2 | x
O=C(CSc1ccc(-c2ccco2)nn1)NCc1ccc(F)cc1 | 6 | -3 | -12 | -13 | 9 | x
N#CCSc1nnc(COc2cccc3ccccc23)n1-c1ccccc1 | -4 | -4 | -1 | 12 | 2 | x
Cn1c(SCc2nnc(-c3ccccc3Br)o2)nc2sc3c(c2c1=O)CCC3 | -8 | 2 | 1 | 0 | 29* | 10
O=[N+]([O-])c1ccc(O)c(C=Nc2ccc3c(c2)OCO3)c1 | -1 | 5 | 2 | -5 | 10 | x
COc1ccc(OC)c(-n2c(=S)[nH]c3c(sc(=S)n3-c3ccccc3C)c2=O)c1 | -11 | 3 | -5 | -6 | 48* | 3
COc1ccc(C(=O)CC(Sc2ccccc2N)c2ccc(OC)cc2)cc1 (centres undefined) | 1 | x | x | x | 59* | 29*
Fc1ccccc1-n1c(-c2ccc3ccccc3n2)n[nH]c1=S | 17 | -2 | -3 | -23 | 6 | x
SMILES | TDP2 inh | GSTO1 counter | PAD4 inh | Apaf1 inhib | PRMT1 inh | PRMT1 inh conf
CC(C)COC(=O)NCC12C=CC(O1)C1C(=O)N(c3ccc(Cl)cc3)C(=O)C12 (centres undefined) | 2 | -2 | 1 | 6 | 37* | 33*
COc1ccc(C2C(C(=O)Nc3ccccc3)=C(C)N=C3SCC(=O)N32)cc1 (centres undefined) | 3 | 11 | 5 | 11 | 9 | x
COc1ccc(CCn2c(N)c(C(=O)NCc3ccco3)c3nc4ccccc4nc32)cc1 | 9 | 4 | -7 | 40 | 4 | x
CCCCC[C@@H](C)N1C[C@H](COCc2ccccc2)Oc2cc(N3CCC[C@@H]3CO)ccc2S1(=O)=O | -4 | x | x | x | 1 | x
COc1ccc2nc(C)cc(SCC(=O)N/N=C/c3c(OC)ccc4ccccc34)c2c1 | 3 | -5 | 5 | x | 0 | x
N#CC1=C(N)C(C#N)(C#N)C(c2cccnc2)C2CN(C(=O)OCc3ccccc3)CC=C12 (centres undefined) | 4 | 23 | 1 | 8 | 0 | x
COC(=O)[C@@]1(Cc2ccc(OC)cc2)[C@H]2c3cc(C(=O)N4CCCC4)n(Cc4ccc(S(C)(=O)=O)cc4)c3C[C@H]2CN1C(=O)c1ccccc1 | -7 | x | x | x | 2 | x
CCOc1ccc2[nH]c3c(NCCc4ccc(OC)c(OC)c4)ncnc3c2c1 | 1 | -18 | -3 | -4 | 6 | x
COc1cccc(NC(=O)c2nc(S(C)(=O)=O)ncc2Cl)c1 | -4 | -62 | -3 | 5 | 40* | 14
COc1ccc(C(=O)CSc2nnc(-c3ccco3)c(-c3ccco3)n2)cc1 | 11 | x | x | x | 27* | 74*
C[C@@H]1CCN(C2CC2)S(=O)(=O)c2c(cccc2N2CCC[C@H]2C)O1 | 4 | x | x | x | 3 | x
COc1ccc(OC(F)(F)F)cc1CC1(C)C(=O)Nc2ccc(S(=O)(=O)NC3CCCCC3)cc21 (centres undefined) | -11 | x | x | x | 0 | x
COC(=O)C12C=C3CC(c4ccc(OC)cc4)=C3C(=O)N1Cc1[nH]c3ccccc3c1C2 (centres undefined) | 2 | x | x | x | 0 | x
O=C(/C=C/c1ccc(O)cc1)c1c(O)cc(O)cc1O | 1 | 13 | -6 | -10 | 4 | x
CN(C)CCCN(C(=O)c1ccc2ccccc2c1)c1nc2cc3c(cc2s1)OCO3 | 3 | 3 | -2 | 20 | 3 | x
O=C(Nn1c(O)c(C=C2N=c3ccccc3=N2)sc1=S)c1cccc(Cl)c1 | -23 | 7 | -14 | 36 | 39* | 9
Cc1cccc(C(=O)Nc2nc3ncccn3c2-c2ccccc2)c1 | 6 | x | x | x | -4 | x
Oc1c(C=Nc2cccnc2)sc2ccccc12 | -7 | 4 | -5 | 12 | 65* | 45*
Cc1cc(NS(=O)(=O)c2ccc(NC(=O)c3ccc([N+](=O)[O-])s3)cc2)nc(C)n1 | 11 | x | -8 | 21 | -2 | x
CCN(C[C@H]1N[C@@](CC)(C(=O)OC)[C@H]2C(=O)N(C)C(=O)[C@@H]12)S(=O)(=O)c1ccc(OC(F)(F)F)cc1 | 5 | x | 0 | 2 | -1 | x
CCC1(CC)Cc2ccccc2C(CC(=O)N2CCOCC2)=N1 | -31 | 2 | 0 | -16 | 35* | 31*
N#Cc1c(N)sc(=S)c2c1CCCC2 | 6 | 21 | -2 | 23 | 28* | 9
